# Measurements reported in paper PMC5365239 (Chemical Science, 2016).
# How the values were obtained:
# cellular GSH = assay: Cellular GSH concentration by LC-ESI-MS/MS after NEM alkylation; type: cell-based, human; conditions: OVCAR5, 20 μM BSO
# In short: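 Adherent OVCAR5 cells held in RPMI-1640 with 20 μM BSO for 24 hours before HPG incorporation. Cellular GSH was alkylated with NEM and then quantified by LC-ESI-MS/MS.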
# OVCAR5 cells = assay: MTS cytotoxicity assay after CuAAC reaction / GSH depletion; type: cell-based, human; conditions: low concentration (20 μM) BSO
# In short: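 HPG-incorporated OVCAR5 cells were exposed 10 min to CuAAC reaction mixtures. They were then returned to RPMI-1640 for 24 hours before viability was read by MTS assay. For GSH depletion, cells were first held 24 hours in RPMI-1640 containing 20 μM BSO before HPG incorporation.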
# [1] = Cu^I-ligand dissociation constant, competition assay with bicinchoninic acid; type: binding; conditions: read-out: Dissociation constant (KD) of Cu^I-ligand; BCA competition assay
Kd [1] [nM],SMILES,Cellular GSH concentration (cellular GSH; 24 h) [µM],Reduction of the cellular GSH level (cellular GSH; 24 hours) [%],Cytotoxicity of GSH depletion (in words) (OVCAR5 cells)
–,"CCCCS(=N)(=O)CCC(N)C(=O)O (stereo not shown) [BSO, buthionine sulfoximine]",4.9 ± 0.4,99.7,No cytotoxicity
0.031,"N[C@@H](CCC(=O)N[C@@H](CS)C(=O)NCC(=O)O)C(=O)O [GSH, reduced glutathione]",–,–,–
